The record followed here is ChEMBL document CHEMBL4118078, “Developing pyridazine-3-carboxamides to be CB2 agonists: The design, synthesis, structure-activity relationships and docking studies” (Eur J Med Chem, 2017).

Experiment [1] has as its target T1, Cannabinoid receptor 1 (Homo sapiens, UniProt P21554). As to the kind of experiment: Agonist activity at CB1 receptor (unknown origin) expressed in CHO cells assessed as induction of calcium mobilization at 10 uM by fluo-4 AM dye-based fluorescence assay relative to CP55940. In kind it is functional, cell-based.
Experiment [2] addresses T1, Cannabinoid receptor 1. As to the kind of experiment: Antagonist activity at CB1 receptor (unknown origin) expressed in CHO cells assessed as inhibition of CP55940-induced calcium mobilization at 10 uM preincubated for 10 mins followed by CP55940-induction by fluo-4 AM dye-based fluorescence assay relative to SR141716A. The experiment is classed as functional, cell-based. Summed up: (§1)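 Cell-based calcium mobilization, antagonist mode, single-concentration screen at 10 µM against CB1 and CB2. SR141716A served as the antagonist-mode positive control.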

Experiment [3] has as its target T2, Cannabinoid receptor 2 (Homo sapiens, UniProt P34972). In words: Agonist activity at CB2 receptor (unknown origin) expressed in CHO cells assessed as induction of calcium mobilization at 10 uM by fluo-4 AM dye-based fluorescence assay relative to CP55940. In kind it is functional, cell-based.
Experiment [4] addresses T1, Cannabinoid receptor 1. As to the kind of experiment: Agonist activity at CB1 receptor (unknown origin) expressed in CHO cells assessed as induction of calcium mobilization by fluo-4 AM dye-based fluorescence assay. The experiment is classed as functional, cell-based.
For experiment [5], the target named is T2, Cannabinoid receptor 2. As to the kind of experiment: Agonist activity at CB2 receptor (unknown origin) expressed in CHO cells assessed as induction of calcium mobilization by fluo-4 AM dye-based fluorescence assay. The experiment is classed as functional, cell-based.
In experiment [6] the target is T2, Cannabinoid receptor 2. As to the kind of experiment: Agonist activity at CB2 receptor (unknown origin) expressed in CHO cells assessed as induction of calcium mobilization by fluo-4 AM dye-based fluorescence assay relative to CP55940. In kind it is functional, cell-based. Summed up: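 Cell-based calcium mobilization, agonist mode, with CP55940 as positive control. Compounds giving more than 50% activation in a single-concentration 10 µM primary screen were run in dose-response to derive EC50.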

For a further experiment, the species on record is Homo sapiens. In words: Selectivity index, ratio of EC50 for CB1 receptor (unknown origin) to EC50 for CB2 receptor (unknown origin).
The target in experiment [7] is T2, Cannabinoid receptor 2. In words: Potency index, ratio of GW842166X EC50 to test compound EC50 for agonist activity at CB2 receptor (unknown origin). The experiment is classed as functional.
Experiment [8] has as its target T2, Cannabinoid receptor 2. As to the kind of experiment: Antagonist activity at CB2 receptor (unknown origin) expressed in CHO cells assessed as inhibition of CP55940-induced calcium mobilization at 10 uM preincubated for 10 mins followed by CP55940-induction by fluo-4 AM dye-based fluorescence assay relative to SR141716A. The experiment is classed as functional, cell-based. Summed up: as §1

Experiment [9] addresses T2, Cannabinoid receptor 2. In words: Potency index, ratio of CP55940 EC50 to test compound EC50 for agonist activity at CB2 receptor (unknown origin). In kind it is functional.

T2 sequence (P34972 whole entry): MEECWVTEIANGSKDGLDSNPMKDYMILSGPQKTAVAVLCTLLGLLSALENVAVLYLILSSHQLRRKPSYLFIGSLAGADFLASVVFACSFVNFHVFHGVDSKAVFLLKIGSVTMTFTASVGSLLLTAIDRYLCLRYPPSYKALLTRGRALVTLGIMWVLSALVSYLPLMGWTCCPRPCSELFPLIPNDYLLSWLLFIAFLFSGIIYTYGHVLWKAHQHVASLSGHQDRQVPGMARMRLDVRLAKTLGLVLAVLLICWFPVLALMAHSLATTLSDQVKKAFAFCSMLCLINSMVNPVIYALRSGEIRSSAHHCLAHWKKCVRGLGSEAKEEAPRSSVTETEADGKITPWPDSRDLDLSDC
T1 sequence (P21554 whole entry): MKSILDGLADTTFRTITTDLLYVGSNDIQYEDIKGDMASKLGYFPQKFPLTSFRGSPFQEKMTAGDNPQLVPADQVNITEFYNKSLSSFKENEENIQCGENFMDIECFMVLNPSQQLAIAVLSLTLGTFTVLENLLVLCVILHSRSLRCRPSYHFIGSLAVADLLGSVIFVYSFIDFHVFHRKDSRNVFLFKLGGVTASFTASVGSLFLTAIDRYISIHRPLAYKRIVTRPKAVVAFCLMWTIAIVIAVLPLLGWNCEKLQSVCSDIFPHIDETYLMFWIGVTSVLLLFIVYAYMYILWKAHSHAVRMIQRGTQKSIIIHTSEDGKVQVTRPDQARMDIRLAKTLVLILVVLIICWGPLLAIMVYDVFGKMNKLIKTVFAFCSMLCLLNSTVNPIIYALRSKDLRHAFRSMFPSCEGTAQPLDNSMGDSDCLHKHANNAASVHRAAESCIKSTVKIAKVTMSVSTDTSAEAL

As to `CC(C)c1cc(C(=O)NC2C3CC4CC(C3)CC2C4)nnc1NC1CCCC1` (stereo unspecified), the Activity at Cannabinoid receptor 1 [1] is 6.55%; at Cannabinoid receptor 2 [3] it was 122%. Besides, the inhibition on Cannabinoid receptor 1 [2] was 24.1%. Moreover, the figures for the half-maximal effective concentration (EC50) on Cannabinoid receptor 1 [4] and at Cannabinoid receptor 2 [5] were greater than 10 µM and 0.0344 µM, respectively. The maximal effect (Emax) at Cannabinoid receptor 2 [6] stood at 114%. The Ratio EC50 in the experiment listed under Homo sapiens was greater than 291; on Cannabinoid receptor 2 [7] it was greater than 10.

Regarding `CC(C)c1cc(Nc2cccc(Cl)c2)nnc1C(=O)NC1C2CC3CC(C2)CC1C3` (stereo unspecified), the Activity is -6.45% on Cannabinoid receptor 1 [1] and 48% at Cannabinoid receptor 2 [3]. In addition, the inhibition on Cannabinoid receptor 2 [8] turned out to be 44.3%. Besides, the EC50 at Cannabinoid receptor 1 [4] was greater than 10 µM; at Cannabinoid receptor 2 [5], 6.7 µM. Besides, at Cannabinoid receptor 2 [6], the Emax came out at 77%. In the experiment filed under Homo sapiens, the Ratio EC50 was greater than 1.

For the compound `CCC(CC)Nc1nnc(C(=O)NC2C3CC4CC(C3)CC2C4)cc1C(C)C` (stereo unspecified), the Activity at Cannabinoid receptor 1 [1] was -5.62%; on Cannabinoid receptor 2 [3], 25%. The inhibition at Cannabinoid receptor 1 [2] is 4.48%; on Cannabinoid receptor 2 [8] it was 0.214%. Besides, the concentration for a half-maximal effect (EC50) at Cannabinoid receptor 1 [4] and on Cannabinoid receptor 2 [5] was greater than 10 µM each time.

Turning to `CC(C)c1cc(N2CCOCC2)nnc1C(=O)NC1C2CC3CC(C2)CC1C3` (stereo unspecified), the results for the Activity at Cannabinoid receptor 1 [1] and at Cannabinoid receptor 2 [3] were 26.1% and 126%, respectively. Moreover, the EC50 on Cannabinoid receptor 1 [4] was greater than 10 µM; on Cannabinoid receptor 2 [5] it was 0.00367 µM. Besides, the Emax at Cannabinoid receptor 2 [6] came to 91%. The Ratio EC50 was greater than 2730 in the experiment listed under Homo sapiens, 94 at Cannabinoid receptor 2 [7] and 8 at Cannabinoid receptor 2 [9].

`CC(C)c1cc(C(=O)NC2C3CC4CC(C3)CC2C4)nnc1Nc1cccc(Cl)c1` (stereo unspecified): the Activity was determined as 2.12% at Cannabinoid receptor 1 [1] and 19.2% at Cannabinoid receptor 2 [3]. Also, the inhibition on Cannabinoid receptor 1 [2] amounted to 5.1%; at Cannabinoid receptor 2 [8], 19.4%. Further, the concentration for a half-maximal effect (EC50) on Cannabinoid receptor 1 [4] and at Cannabinoid receptor 2 [5] was greater than 10 µM each time.

On to `CCCCNc1cc(C(C)C)c(C(=O)NC2CCCCC2)nn1`, for which the figures for the Activity on Cannabinoid receptor 1 [1] and at Cannabinoid receptor 2 [3] were 8.74% and 13.4%, respectively. Moreover, the results for the inhibition at Cannabinoid receptor 1 [2] and at Cannabinoid receptor 2 [8] were 47.9% and 50.6%, respectively. Further, the concentration for a half-maximal effect (EC50) on Cannabinoid receptor 1 [4] and on Cannabinoid receptor 2 [5] was greater than 10 µM each time.

Turning to `O=C(NC12CC3CC(CC(C3)C1)C2)c1ccc(N2CCOCC2)nn1`, the results for the Activity at Cannabinoid receptor 1 [1] and at Cannabinoid receptor 2 [3] were -4.49% and 33.7%, respectively. Also, the inhibition at Cannabinoid receptor 2 [8] was 25.8%. Also, the EC50 on Cannabinoid receptor 1 [4] and at Cannabinoid receptor 2 [5] was greater than 10 µM throughout.

With `CC(C)c1cc(N2CCN(C)CC2)nnc1C(=O)NC1C2CC3CC(C2)CC1C3` (stereo unspecified), the Activity at Cannabinoid receptor 1 [1] came out at 16.7%; on Cannabinoid receptor 2 [3], 3.06%. The inhibition at Cannabinoid receptor 1 [2] came to 37.3%; at Cannabinoid receptor 2 [8], 10.1%. Moreover, the EC50 on Cannabinoid receptor 1 [4] and on Cannabinoid receptor 2 [5] was greater than 10 µM throughout.

Regarding `O=C(NC1CCCCC1)c1ccc(N2CCOCC2)nn1`, the values for the Activity on Cannabinoid receptor 1 [1] and at Cannabinoid receptor 2 [3] were -3.69% and 17.7%, respectively. In addition, at Cannabinoid receptor 2 [8], the inhibition amounted to 16.3%. For the same compound, the concentration giving a half-maximal response (EC50) on Cannabinoid receptor 1 [4] and on Cannabinoid receptor 2 [5] was greater than 10 µM in each case.

`CC(C)c1cc(C(=O)NC2C3CC4CC(C3)CC2C4)nnc1N1CCCCC1` (stereo unspecified): the Activity on Cannabinoid receptor 1 [1] is -1.23%; on Cannabinoid receptor 2 [3] it was 63%. For the same compound, the inhibition at Cannabinoid receptor 1 [2] was -3.84%. Besides, the EC50 at Cannabinoid receptor 1 [4] was greater than 10 µM; on Cannabinoid receptor 2 [5], 3.45 µM. Also, the Emax on Cannabinoid receptor 2 [6] was 106%. Moreover, in the experiment listed under Homo sapiens, the Ratio EC50 is greater than 3.

With `CC(C)c1cc(C(=O)NC2C3CC4CC(C3)CC2C4)nnc1NC1CCCCC1` (stereo unspecified), the Activity worked out at 2.64% at Cannabinoid receptor 1 [1] and 106% at Cannabinoid receptor 2 [3]. The inhibition on Cannabinoid receptor 1 [2] amounted to 39.3%. In addition, the 50% effective concentration (EC50) on Cannabinoid receptor 1 [4] was greater than 10 µM; at Cannabinoid receptor 2 [5], 0.199 µM. Also, the Emax on Cannabinoid receptor 2 [6] turned out to be 91%. Further, the Ratio EC50 in the experiment filed under Homo sapiens is greater than 50.
